aDG glyco up = activators of alpha-DG glycosylation, primary screen, uHTS, Pro5-aDG cells, AlphaScreen | alpha-DG glycosylation AlphaScreen (IIH6); 0% Pro5, 100% B10-LARGE cell signal | activation, % at 10 µM | 0.22% of 360,000 active;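 active = activation of at least 8% versus controls, or a plate z-score of at least 8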;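 also: Pro5 are CHO cells carrying HIG-tagged alpha-DG that lacks glycosylation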
proCasp3 act = activators of human procaspase-3 D3A mutant, primary screen, biochemical, absorbance, PC-3 D3A mutant, single concentration; recombinant procaspase-3 D3A, Ac-DEVD-pNA absorbance 405 nm; 0.11% of 330,000 active; activation, % at 8.5 µM; AID 463141, 2010; Caspase-3 (Homo sapiens), P42574;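 active = activation above the mean of all tested compounds plus 3 SD, cut at about 21% in these data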;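 also: 0% = DMSO alone and 100% = DMSO wells spiked with extra 5 µM PC-3 D3A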
Target sequence (P42574 whole entry D9A/D28A/D175A): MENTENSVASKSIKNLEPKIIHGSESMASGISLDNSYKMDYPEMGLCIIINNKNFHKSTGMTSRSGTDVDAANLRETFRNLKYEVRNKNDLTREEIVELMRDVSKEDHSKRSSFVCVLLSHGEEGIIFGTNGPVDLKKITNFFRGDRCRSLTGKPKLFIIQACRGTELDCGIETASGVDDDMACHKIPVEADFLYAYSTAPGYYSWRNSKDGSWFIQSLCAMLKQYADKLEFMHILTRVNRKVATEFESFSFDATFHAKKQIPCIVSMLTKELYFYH
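Test system: Procaspase-3 D3A mutant; medium: Zinc-free HEPES/NaCl buffer with 0.01% Triton X-100 at pH 7.4; reagent: DEVD-pNA substrate; doses: one concentration, 8.5 µM nominal, 0.8% DMSO; times: 1 h preincubation plus 2 h reaction at 25 °C; signal: Epi-absorbance at 405 nm of released p-nitroaniline, 0 and 120 min; replicates: singlicate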
proCasp7 act = procaspase-7 activators, primary screen, counter-screen for procaspase-3 activator project, biochemical, absorbance, HTS, human; 0.093% of 330,000 active; recombinant procaspase-7, Ac-DEVD-pNA absorbance 405 nm; D23A/D198A/D206A triple mutant, cannot self-cleave; scale: DMSO 0, 5 µM enzyme 100; activation, % at 8.5 µM; Caspase-7 (Homo sapiens), P55210;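 active = percent activation above the screen-wide mean plus 3 SD, cut at about 25% in these data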
Target sequence (P55210 whole entry D23A/D198A/D206A): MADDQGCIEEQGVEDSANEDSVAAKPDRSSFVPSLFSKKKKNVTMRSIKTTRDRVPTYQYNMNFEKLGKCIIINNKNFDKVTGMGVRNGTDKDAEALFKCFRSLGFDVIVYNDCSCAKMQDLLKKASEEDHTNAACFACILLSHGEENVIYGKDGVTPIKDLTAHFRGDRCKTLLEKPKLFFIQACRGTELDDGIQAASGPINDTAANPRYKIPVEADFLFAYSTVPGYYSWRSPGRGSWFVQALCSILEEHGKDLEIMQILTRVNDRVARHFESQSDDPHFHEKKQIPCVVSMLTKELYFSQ
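System: Procaspase-7 triple mutant (PC-7 D3A); measure: % activation from two-timepoint absorbance difference, scaled to controls; times: 1 h compound preincubation, 2 h substrate cleavage, 25 °C; also added: Ac-DEVD-pNA substrate, 400 µM as added; measured by: Epi-absorbance of released pNA at 405 nm, two timepoints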
NR3A LBD binder = binders of NR3A ligand-binding domain, primary screen, biophysical, differential scanning fluorimetry, uHTS | Glutamate receptor ionotropic, NMDA 3A (GRIN3A) ligand-binding domain | NR3A LBD differential scanning fluorimetry, Tm shift; 0% = protein alone, 100% = glycine-bound protein | Tm shift relative to glycine control, % at 25 µM | 2.5% of 340,000 active;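 active = melting temperature shift of at least 10% of the positive control shift, at one fixed dose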
MPTP block = mitochondrial permeability transition pore inhibitors, primary screen, biochemical, isolated mouse mitochondria, absorbance | inhibition, % at 10 µM | 1.4% of 360,000 active | AID 602449, 2012 | Ca2+ swelling absorbance, 30 min;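 active = inhibition of 50% or more, scaled per plate between neutral and stimulator controls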;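 also: 0% = DMSO wells given calcium and 100% = 1 mM EGTA wells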
aDG conf = alpha-DG glycosylation enhancers, retest, confirmation, single concentration, Pro5-aDG cells | 17% of 600 active | IIH6 AlphaLISA; scaled to LARGE-overexpressing B10 cells as 100% | shares compounds with aDG glyco up | activation, % at 10 µM (by protocol);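 active = activation of at least 7% in one or more replicates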;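 also: cells exposed to compound for two days before detection; 0% = DMSO-treated Pro5 cells and 100% = DMSO-treated B10-LARGE cells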
An asterisk follows results filed as active; nt = not tested or not shown. A selection: hits, their analogues and other compounds. The true share with any hit is near 3.7%.

SMILES	aDG glyco up	proCasp3 act	proCasp7 act	NR3A LBD binder	MPTP block	aDG conf
Cc1cccc(NC(=O)COC(=O)CN2C(=O)c3ccccc3C2=O)c1C	3.8	nt	nt	nt	0.1	nt
COc1ccc(/C=C/C(=O)Nc2cc(C)nn2-c2nc3ccccc3[nH]2)cc1	-0.1	3.9	7.7	1.0	-0.2	nt
CC(C)C[C@@H]1COc2cc(N3CCSCC3)ccc2S(=O)(=O)N1	-0.2	nt	nt	nt	0.9	nt
CC(C)(C)c1ccc(OCCCNC2CCCC2)cc1	6.7*	0.4	7.3	-1.6	44.3	1.4
O=C(Nc1ccc(Br)cc1)c1ccc(F)c(S(=O)(=O)N2CCN(c3ccccn3)CC2)c1	8.5*	2.0	10.1	7.4	16.2	1.6
O=C1c2ccccc2NC2CCCCCN12 (configuration not stated)	-0.1	-4.7	-0.9	5.1	0.0	nt
CC(C)(C)S(=O)(=O)N1C[C@H]2CC/C=C\C/C(c3ccccc3)=C\2[C@@H]1CCO	-0.2	nt	nt	-3.4	1.2	nt
CN1CCN(CC(=O)Nc2ccccc2[N+](=O)[O-])CC1	-0.3	0.9	-5.8	3.4	0.0	nt
Cc1ccc2nc(SCC(=O)Nc3ccc4c(c3)CCC4)[nH]c2c1	-0.1	0.5	0.1	0.3	24.1	nt
CCN(C[C@H]1N[C@@](C)(C(=O)OC)[C@H]2C(=O)N(Cc3ccccc3)C(=O)[C@@H]12)C(=O)c1ccccc1	0.0	0.9	12.1	0.9	-0.2	nt
C/C(=N\NC(=O)c1ccc(O)cc1)c1ccc(NC(=O)Cc2ccccc2)cc1	-0.1	nt	nt	-1.2	-1.1	nt
CCOC(=O)c1cnc(-n2nc(C)cc2C)nc1Nc1ccc(C)cc1	6.5*	nt	nt	-1.1	2.6	2.1
COc1ccc(C(=O)Oc2cc(C)c(CN3CCOCC3)cc2C)cc1OC	0.5	5.6	3.5	1.1	0.3	nt
COc1cc2ccccc2cc1C(=O)Nc1nccs1	4.0*	4.2	11.0	2.9	0.1	-1.2
CN(CC(=O)Nc1cccc(F)c1)C(=O)c1cccc(S(=O)(=O)N2CCN(c3ccccc3)CC2)c1	8.0*	4.0	2.8	-4.4	1.4	-0.7
Cc1ccc(-n2ncc3c(N4CCCC4)ncnc32)c(C)c1	0.2	2.8	1.3	-3.7	-0.8	nt
CC1CCc2sc(C(=O)NC3CCN(Cc4ccccc4)CC3)cc2C1 (configuration not stated)	0.5	10.2	-7.0	-1.4	0.6	nt
CC(C)Cc1cc(CN2CCC(CO)(Cc3cccc(C(F)(F)F)c3)CC2)[nH]n1	10.0*	-1.6	8.6	-4.6	3.6	3.6
CCOc1ccc2nc(NC(=O)CSC3=NCCS3)sc2c1	3.4*	2.2	5.7	18.4*	-1.4	-1.2
CC1(C(=O)NS(=O)(=O)c2cccc(F)c2)CCN1C(=O)Cc1cccc2ccccc12 (configuration not stated)	0.0	nt	nt	nt	0.6	nt
c1ccc(C(Cc2nc(-c3cccnc3)no2)c2ccccc2)cc1	-0.2	-0.7	-2.0	1.0	1.1	nt
COc1cc(-c2nnc(COc3ccc(Cl)cc3C)o2)cc(OC)c1OC	6.8*	1.2	-4.4	-1.5	-2.0	0.6
Cn1cnnc1SC(C(=O)Nc1ccc(F)cc1)c1ccccc1 (configuration not stated)	0.0	3.7	7.6	1.0	0.9	nt
CCc1ccc(OCCCCN(C)Cc2ccccc2)cc1	1.8*	0.2	8.0	3.4	2.1	0.8
CCOc1ccc(N2CC(C(=O)N3CCN(c4ccccn4)CC3)CC2=O)cc1 (configuration not stated)	10.5*	-6.1	-1.1	-1.0	-0.2	10.3*
SMILES	aDG glyco up	proCasp3 act	proCasp7 act	NR3A LBD binder	MPTP block	aDG conf
O=C(c1ccccc1NS(=O)(=O)c1ccc(F)cc1)N1CCCCC1	0.0	7.9	0.8	0.5	-0.4	nt
COc1ccccc1/C=C/C(=O)OCC(=O)Nc1cc(C(F)(F)F)ccc1N1CCOCC1	-0.2	nt	nt	-3.9	2.4	nt
COCCNc1nc(NCCOc2ccccc2)c2sc(-c3ccccc3)cc2n1	7.6*	nt	nt	nt	6.8	6.9*
COc1ccc(NC(=O)C2CC(=O)N=C(N)S2)cc1 (configuration not stated)	11.6*	-12.6	-8.0	0.1	-0.9	-0.9
COC(=O)c1ccc(C(=O)Nc2ccc(F)cc2)cc1	-0.1	2.6	15.2	-367.9	-1.7	nt
CCn1cc(C(=O)NCC(OC)OC)c(=O)c2cc(S(=O)(=O)N3CCOCC3)ccc21	7.6*	-5.8	-7.7	2.4	-0.8	-0.3
CN1CCc2c(sc(NC(=O)c3ccc(C(=O)c4ccccc4)cc3)c2C(N)=O)C1	12.5*	1.9	-3.7	-27.4	1.2	1.6
COc1ccccc1/C=N/NC(=O)C(NC(=O)c1ccccc1)=C(C)C	31.7*	-5.4	2.2	1.1	-1.1	-0.5
Cc1c(Cc2ccccc2)c(=O)oc2c(CN(C)C)c(O)c(Cl)cc12	0.5	-1.9	1.6	-1.0	2.6	nt
O=C(C(=O)N1CCN(C/C=C/c2ccccc2)CC1)c1ccccc1	1.1	nt	nt	nt	-1.3	nt
CC(=O)Nc1ccc(CN2CCC(n3nccc3NC(=O)CCc3ccccc3)CC2)cc1	0.0	6.9	1.8	1.7	-2.4	nt
Cc1cc(Br)ccc1OCCCCNC(C)(C)C	4.3*	7.3	-8.4	-1.1	5.8	7.2*
CC(=O)Nc1nc(CC(=O)c2ccccc2)cs1	8.4*	5.5	-0.5	1.7	-0.9	1.1
COCCn1cc(-c2csc(N)n2)c2ccccc21	0.1	-10.6	-11.1	-1.3	0.9	nt
Cn1c(SCC(=O)N2CCCc3ccccc32)nnc1-c1ccccc1	3.7*	6.2	2.6	-0.1	-0.9	0.5
Cc1ccccc1-c1cccc([C@@H]2C[C@H]3[C@H](CON3C)CN2S(=O)(=O)c2ccccc2C)c1	6.0*	nt	nt	-1.7	0.4	0.2
CN(CC(=O)Nc1cccc(Cl)c1)S(=O)(=O)c1ccc2[nH]c(=O)oc2c1	5.7*	0.8	2.2	5.7	-1.0	-0.7
CCCC[n+]1ccn(C2=C([O-])c3ccccc3C(=O)/C2=N\S(=O)(=O)c2ccc(Br)cc2)c1	10.7*	1.4	1.6	-3.1	-1.4	13.4*
O=C(COC(=O)CN1C(=O)C2CCCCC2C1=O)Nc1c(Cl)cccc1Cl (configuration not stated)	4.4*	3.7	8.0	1.5	-0.7	0.5
